In ChEMBL document CHEMBL4680136, “Synthesis and antitumor activities investigation of a C-nucleoside analogue of ribavirin” (Eur J Med Chem, 2020):
Values after ≈ are worked out from the molar mass of the structure shown.

Tests used:
[1] = tested on: IGROV-1; experiment: Antiproliferative activity against human IGROV-1 cells assessed as reduction in cell growth incubated for 4 days by trypan blue exclusion assay; assay type: functional, cell-based; conditions: IGROV-1, 96 h
How it was run: (§1)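 Ovarian lines grown in RPMI-1640 glutaMAX with 10% FBS, 5% CO2, 37°C. Cells seeded at 20 000 cells/well in 24-well plates and exposed to 0, 1, 10, 20, 30 or 50 μg/mL for 7 days. Viable cells were counted daily by trypan blue exclusion. At least three independent experiments in triplicate; mean ± standard deviation.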

[2] = tested on: SNB-75; experiment: Antiproliferative activity against human SNB-75 cells assessed as reduction in cell growth at 100 uM incubated for 72 hrs by MTT assay relative to control; assay type: functional
[3] = Toxicity in Swiss mouse assessed as death rate at 5 to 100 mg/kg, ip observed after 7 days; assay type: organism-based; conditions: in vivo, dose 5-100 mg/kg, time 7 day, read-out: Activity
How it was run: (§2)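 Male 6-week-old Swiss mice, acclimatized 5-7 days, randomized into seven groups of 3. Single intraperitoneal injection at 5, 10, 25, 50, 75 or 100 mg/kg; controls housed alike without injection. Mice were monitored over the first 24 h, then daily for 7 days, recording mortality and behaviour.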

[4] = tested on: C6; experiment: Antiproliferative activity against rat C6 cells assessed as reduction in cell growth at 100 uM incubated for 72 hrs by MTT assay relative to control; assay type: functional
[5] = Cytotoxicity against human MET5A cells assessed as effect on cell morphology at 50 ug/ml measured upto 7 days by laser scanning confocal microscopy; assay type: cell-based; conditions: 168 h, time <=7 day, dose 50 µg/ml
How it was run: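 MeT-5A mesothelial cells, untreated or treated up to 50 μg/mL, were stained for actin cytoskeleton by immunofluorescence with DAPI-counterstained nuclei. Morphology was examined by laser scanning confocal microscopy on days 1, 3 and 7.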

[6] = tested on: B16-F10; experiment: Antiproliferative activity against mouse B16-F10 cells assessed as reduction in cell growth at 100 uM incubated for 72 hrs by MTT assay relative to control; assay type: functional
[7] = tested on: DU-145; experiment: Antiproliferative activity against human DU-145 cells assessed as reduction in cell growth incubated for 72 hrs by MTT assay; assay type: functional, cell-based; conditions: DU-145, 72 h
[8] = tested on: MDA-MB-435; experiment: Antiproliferative activity against human MDA-MB-435 cells assessed as reduction in cell growth at 100 uM incubated for 72 hrs by MTT assay relative to control; assay type: functional
[9] = Cytotoxicity against human MET5A cells assessed as effect on cell morphology at 20 ug/ml measured upto 7 days by laser scanning confocal microscopy; assay type: cell-based; conditions: 168 h, time <=7 day, dose 20 µg/ml
How it was run: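 Healthy mesothelial MeT-5A cells, treated or untreated, were followed over days 1, 3 and 7. Actin cytoskeleton was stained by immunofluorescence (green) and nuclei with DAPI. Morphology was examined by laser scanning confocal microscopy.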

[10] = Toxicity in Swiss mouse assessed as effect on food consumption at 5 to 100 mg/kg, ip observed after 7 days; assay type: organism-based; conditions: in vivo, 168 h, dose 5-100 mg/kg, time 7 day
[11] = tested on: C6; experiment: Antiproliferative activity against rat C6 cells assessed as reduction in cell growth incubated for 72 hrs by MTT assay; assay type: functional, cell-based; conditions: C6, 72 h
[12] = tested on: Caco-2; experiment: Antiproliferative activity against human CaCo-2 cells assessed as reduction in cell growth at 100 uM incubated for 72 hrs by MTT assay relative to control; assay type: functional
[13] = tested on: A-431; experiment: Antiproliferative activity against human A-431 cells assessed as reduction in cell growth at 100 uM incubated for 72 hrs by MTT assay relative to control; assay type: functional
[14] = tested on: SK-OV-3; experiment: Antiproliferative activity against human SK-OV-3 cells assessed as reduction in cell growth incubated for 3 days by trypan blue exclusion assay; assay type: functional, cell-based; conditions: SK-OV-3, 72 h; how it was run: as §1
[15] = Toxicity in Swiss mouse assessed as death rate at 5 to 100 mg/kg, ip observed after 24 hrs; assay type: organism-based; conditions: in vivo, dose 5-100 mg/kg, read-out: Activity; how it was run: as §2
[16] = tested on: MDA-MB-435; experiment: Antiproliferative activity against human MDA-MB-435 cells assessed as reduction in cell growth incubated for 72 hrs by MTT assay; assay type: functional, cell-based; conditions: MDA-MB-435, 72 h
[17] = Toxicity in Swiss mouse assessed as systemic signs at 5 to 100 mg/kg, ip observed after 7 days; assay type: organism-based; conditions: in vivo, 168 h, dose 5-100 mg/kg, time 7 day
[18] = tested on: SNB-75; experiment: Antiproliferative activity against human SNB-75 cells assessed as reduction in cell growth incubated for 72 hrs by MTT assay; assay type: functional, cell-based; conditions: SNB-75, 72 h
[19] = Toxicity in Swiss mouse assessed as effect on body weight at 5 to 100 mg/kg, ip observed after 7 days; assay type: organism-based; conditions: in vivo, 168 h, dose 5-100 mg/kg, time 7 day
[20] = tested on: IGROV-1; experiment: Antiproliferative activity against human IGROV-1 cells assessed as reduction in cell growth incubated for 3 days by trypan blue exclusion assay; assay type: functional, cell-based; conditions: IGROV-1, 72 h; how it was run: as §1
[21] = tested on: A-431; experiment: Antiproliferative activity against human A-431 cells assessed as reduction in cell growth incubated for 72 hrs by MTT assay; assay type: functional, cell-based; conditions: A-431, 72 h
[22] = tested on: IGROV-1; experiment: Antiproliferative activity against human IGROV-1 cells assessed as reduction in cell growth incubated for 7 days by trypan blue exclusion assay; assay type: functional, cell-based; conditions: IGROV-1, 168 h; how it was run: as §1
[23] = tested on: Caco-2; experiment: Antiproliferative activity against human CaCo-2 cells assessed as reduction in cell growth incubated for 72 hrs by MTT assay; assay type: functional, cell-based; conditions: Caco-2, 72 h
[24] = tested on: DU-145; experiment: Antiproliferative activity against human DU-145 cells assessed as reduction in cell growth at 100 uM incubated for 72 hrs by MTT assay relative to control; assay type: functional
[25] = tested on: SK-OV-3; experiment: Antiproliferative activity against human SK-OV-3 cells assessed as reduction in cell growth incubated for 7 days by trypan blue exclusion assay; assay type: functional, cell-based; conditions: SK-OV-3, 168 h; how it was run: as §1
[26] = tested on: B16-F10; experiment: Antiproliferative activity against mouse B16-F10 cells assessed as reduction in cell growth incubated for 72 hrs by MTT assay; assay type: functional, cell-based; conditions: B16-F10, 72 h
[27] = tested on: MDA-MB-231; experiment: Antiproliferative activity against human MDA-MB-231 cells assessed as reduction in cell growth at 100 uM incubated for 72 hrs by MTT assay relative to control; assay type: functional
[28] = tested on: Huh-7; experiment: Antiproliferative activity against human HuH-7 cells assessed as reduction in cell growth incubated for 72 hrs by MTT assay; assay type: functional, cell-based; conditions: Huh-7, 72 h
[29] = Toxicity in Swiss mouse assessed as effect on behaviour at 5 to 100 mg/kg, ip observed after 7 days; assay type: organism-based; conditions: in vivo, 168 h, dose 5-100 mg/kg, time 7 day
How it was run: (§3)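 Male 6-week-old Swiss mice were acclimatized 5-7 days and randomised into seven groups of 3. Six groups got a single i.p. injection at 5, 10, 25, 50, 75 or 100 mg/kg; controls were uninjected. Mice were monitored over the first 24 h, then daily for 7 days, recording mortality and behaviour.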

[30] = tested on: MDA-MB-231; experiment: Antiproliferative activity against human MDA-MB-231 cells assessed as reduction in cell growth incubated for 72 hrs by MTT assay; assay type: functional, cell-based; conditions: MDA-MB-231, 72 h
[31] = Toxicity in Swiss mouse assessed as abnormal appearance at 5 to 100 mg/kg, ip observed after 24 hrs; assay type: organism-based; conditions: in vivo, dose 5-100 mg/kg
[32] = tested on: Huh-7; experiment: Antiproliferative activity against human HuH-7 cells assessed as reduction in cell growth at 100 uM incubated for 72 hrs by MTT assay relative to control; assay type: functional
[33] = tested on: SK-OV-3; experiment: Antiproliferative activity against human SK-OV-3 cells assessed as reduction in cell growth incubated for 4 days by trypan blue exclusion assay; assay type: functional, cell-based; conditions: SK-OV-3, 96 h; how it was run: as §1
[34] = Toxicity in Swiss mouse assessed as abnormal behavior at 5 to 100 mg/kg, ip observed after 24 hrs; assay type: organism-based; conditions: in vivo, dose 5-100 mg/kg; how it was run: as §3

| Structure (SMILES) | IC50 [1] [µg/mL] | inhibition at 100 µM [2] [%] | inhibition at 100 µM [4] [%] | inhibition at 100 µM [6] [%] | IC50 [7] [µM] | inhibition at 100 µM [8] [%] | Activity [9] | IC50 [11] [µM] | inhibition at 100 µM [12] [%] | inhibition at 100 µM [13] [%] | IC50 [14] [µg/mL] | IC50 [16] [µM] | IC50 [18] [µM] | IC50 [20] [µg/mL] | IC50 [21] [µM] | IC50 [22] [µg/mL] | IC50 [23] [µM] | inhibition at 100 µM [24] [%] | IC50 [25] [µg/mL] | IC50 [26] [µM] | further results |
| --- | --- | --- | --- | --- | --- | --- | --- | --- | --- | --- | --- | --- | --- | --- | --- | --- | --- | --- | --- | --- | --- |
| NC(=O)c1n[nH]nc1[C@@H]1O[C@H](CO)[C@@H](O)[C@H]1O | 22.8 (≈ 93.4 µM) | 70 | 85 | 80 | 2.14 | 80 | Non-Toxic | 2.15 | 90 | 80 | 24.5 (≈ 100 µM) | 1.9 | 9.38 | 23 (≈ 94.2 µM) | 0.58 | 23.8 (≈ 97.5 µM) | 8.05 | 85 | 19 (≈ 77.8 µM) | 1.52 | mortality at 168 h [3]: 0%; Activity [5]: Non-Toxic; Activity [10]: Non-Toxic; mortality at 24 h [15]: 0%; Activity [17]: Non-Toxic; Activity [19]: Non-Toxic; inhibition at 100 µM [27]: 80%; IC50 [28]: 22.2 µM; Activity [29]: Non-Toxic; IC50 [30]: 9.59 µM; Activity [31]: Non-Toxic; inhibition at 100 µM [32]: 60%; IC50 [33]: 25.5 µg/mL (≈ 104 µM); Activity [34]: Non-Toxic |
| NC(=O)c1ncn([C@@H]2O[C@H](CO)[C@@H](O)[C@H]2O)n1 [RIBAVIRIN] | 21 (≈ 86 µM) | 70 | 75 | 80 | > 100 | 50 | Non-Toxic | 13.5 | 60 | 70 | 9 (≈ 36.9 µM) | 38.3 | 18.5 | 25 (≈ 102 µM) | 3.18 | 16 (≈ 65.5 µM) | 34.5 | 50 | 10 (≈ 40.9 µM) | 3.5 | inhibition at 100 µM [27]: 40%; IC50 [28]: 53.7 µM; IC50 [30]: > 100 µM; inhibition at 100 µM [32]: 60%; IC50 [33]: 10 µg/mL (≈ 40.9 µM) |
